ChEMBL document CHEMBL1125789, “Synthesis and selective class III antiarrhythmic activity of novel N-heteroaralkyl-substituted 1-(aryloxy)-2-propanolamine and related propylamine derivatives” (J Med Chem, 1991)

Tests used:
Canis familiaris [1] = species: Canis familiaris; assay: repolarization to reach -60mV, in canine Purkinje Fibers at a concentration of 0.3 uM at 1000 ms (simulating normal heart rate); type: functional, Canis lupus familiaris, Purkinje fiber
Outline: (§1)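 Purkinje fiber bundles were stimulated with square-wave current pulses of 2.0 ms at twice threshold and equilibrated for at least 1 h, or until action potential parameters were steady. Each concentration was superfused for 45-60 min to reach steady state. Action potentials were recorded at four to six sites per fiber, under control and after drug.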

Canis familiaris [2] = species: Canis familiaris; assay: Repolarization to reach -60mV, in canine Purkinje Fibers at a concentration of 1.0 uM at 300 ms (simulating tachycardia); type: functional, Canis lupus familiaris, Purkinje fiber
Outline: (§2)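 Isolated canine Purkinje fiber bundles were driven by square-wave pulses 2.0 ms long at 2× threshold and equilibrated ≥1 h to steady state. Each concentration was superfused 45–60 min before recording, and action potentials were sampled at 4–6 sites per fiber in control and after drug, giving Vmax and APD to −60 mV.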

Canis familiaris [3] = species: Canis familiaris; assay: Repolarization to reach -60mV, in canine Purkinje Fibers at a concentration of 0.3 uM at 300 ms (simulating tachycardia); type: functional, Canis lupus familiaris, Purkinje fiber; outline: as §2
Canis familiaris [4] = species: Canis familiaris; assay: Maximum rate of rise of the upstroke of transmembrane potential, in canine Purkinje Fibers at a concentration of 0.3 uM at 300 ms (simulating tachycardia); type: functional; design: unit not given here; conditions: Canis lupus familiaris, Purkinje fiber; outline: as §2
Canis familiaris [5] = species: Canis familiaris; assay: Maximum rate of rise of the upstroke of transmembrane potential, in canine Purkinje Fibers at a concentration of 3.0 uM at 300 ms (simulating tachycardia); type: functional; design: unit not given here; conditions: Canis lupus familiaris, Purkinje fiber; outline: as §2
Canis familiaris [6] = species: Canis familiaris; assay: Maximum rate of rise of the upstroke of transmembrane potential, in canine Purkinje Fibers at a concentration of 1.0 uM at 300 ms (simulating tachycardia); type: functional; design: unit not given here; conditions: Canis lupus familiaris, Purkinje fiber; outline: as §2
Canis familiaris [7] = species: Canis familiaris; assay: repolarization to reach -60mV, in canine Purkinje Fibers at a concentration of 1.0 uM at 1000 ms (simulating normal heart rate); type: functional, Canis lupus familiaris, Purkinje fiber; outline: as §1
Canis familiaris [8] = species: Canis familiaris; assay: repolarization to reach -60mV, in canine Purkinje Fibers at a concentration of 3.0 uM at 1000 ms (simulating normal heart rate); type: functional, Canis lupus familiaris, Purkinje fiber; outline: as §1
Canis familiaris [9] = species: Canis familiaris; assay: Repolarization to reach -60mV, in canine Purkinje Fibers at a concentration of 3.0 uM at 300 ms (simulating tachycardia); type: functional, Canis lupus familiaris, Purkinje fiber; outline: as §2
Canis familiaris [10] = species: Canis familiaris; assay: Maximum rate of rise of the upstroke of transmembrane potential, in canine Purkinje Fibers at a concentration of 0.3 uM at 1000 ms (simulating normal heart rate); type: functional; design: unit not given here; conditions: Canis lupus familiaris, Purkinje fiber; outline: as §2
Canis familiaris [11] = species: Canis familiaris; assay: Maximum rate of rise of the upstroke of transmembrane potential, in canine Purkinje Fibers at a concentration of 3.0 uM at 1000 ms (simulating normal heart rate); type: functional; design: unit not given here; conditions: Canis lupus familiaris, Purkinje fiber; outline: as §2
Canis familiaris [12] = species: Canis familiaris; assay: Maximum rate of rise of the upstroke of transmembrane potential, in canine Purkinje Fibers at a concentration of 1.0 uM at 1000 ms (simulating normal heart rate); type: functional; design: unit not given here; conditions: Canis lupus familiaris, Purkinje fiber; outline: as §2
Canis familiaris [13] = assay: Heart beat by the compound in open chest anesthetized dog, after iv administration at a dose of 5.0 mg/kg.; type: functional, Canis lupus familiaris; design: unit not given here
Outline: (§3)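 Hemodynamics (heart rate, mean arterial pressure) recorded in pentobarbital-anesthetized (30 mg/kg iv, 5 mg/kg per h maintenance) open-chest mongrel dogs during the refractoriness study at BCL 300 ms. Readings were taken before and after iv or intraduodenal compound and expressed as change from control.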

Canis familiaris [14] = assay: Ventricular conduction time by the compound in open chest anesthetized dog, after iv administration at a dose of 5.0 mg/kg.; type: functional, Canis lupus familiaris, Heart; design: unit not given here
Outline: (§4)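 Mongrel dogs were anesthetized with sodium pentobarbital (30 mg/kg iv, then 5 mg/kg per h), the chest opened, and the heart paced at BCL 300 ms. Compound was given iv or intraduodenally. Ventricular conduction time was taken as the interval between electrograms at the proximal and distal sites of the recording electrode array. 2-5 dogs per dose.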

Canis familiaris [15] = assay: Ventricular effective refractory period by the compound in open chest anesthetized dog, after iv administration at a dose of 5.0 mg/kg.; type: functional, Canis lupus familiaris, Heart; design: unit not given here
Canis familiaris [16] = assay: Atrial effective refractory period by the compound in open chest anesthetized dog, after iv administration at a dose of 5.0 mg/kg.; type: functional, Canis lupus familiaris, Cardiac atrium; design: unit not given here
Outline: (§5)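 Open-chest mongrel dogs under sodium pentobarbital anesthesia (30 mg/kg iv plus 5 mg/kg per h), paced at basic cycle length 300 ms. Atrial effective refractory period was determined by electrical stimulation before and after iv or intraduodenal compound and reported as change from control.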

Canis familiaris [17] = assay: Mean arterial pressure by the compound in open chest anesthetized dog, after iv administration at a dose of 5.0 mg/kg.; type: functional, Canis lupus familiaris, Artery; design: unit not given here; outline: as §3
Canis familiaris [18] = assay: Atrial conduction time by the compound in open chest anesthetized dog, after iv administration at a dose of 5.0 mg/kg.; type: functional, Canis lupus familiaris, Cardiac atrium; design: unit not given here
Outline: (§6)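 Mongrel dogs anesthetized with sodium pentobarbital (30 mg/kg iv, then 5 mg/kg per h), chest opened, paced at BCL 300 ms. Atrial conduction time was taken as the interval between electrograms recorded at the proximal and distal sites of the atrial recording electrode array, before and after iv or intraduodenal dosing. Values are changes from control.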

Canis familiaris [19] = assay: Atrial conduction time by the compound in open chest anesthetized dog, after iv administration at a dose of 0.50 mg/kg.; type: functional, Canis lupus familiaris, Cardiac atrium; conditions: dose 0.5 mg/kg; outline: as §6
Canis familiaris [20] = assay: Ventricular conduction time by the compound in open chest anesthetized dog, after iv administration at a dose of 0.50 mg/kg.; type: functional, Canis lupus familiaris, Heart; conditions: dose 0.5 mg/kg; outline: as §4
Canis familiaris [21] = assay: Heart beat by the compound in open chest anesthetized dog, after iv administration at a dose of 0.05 mg/kg.; type: functional, Canis lupus familiaris; outline: as §3
Canis familiaris [22] = assay: Ventricular effective refractory period by the compound in open chest anesthetized dog, after iv administration at a dose of 0.50 mg/kg.; type: functional, Canis lupus familiaris, Heart; conditions: dose 0.5 mg/kg
Canis familiaris [23] = species: Canis familiaris; assay: repolarization to reach -60mV, in canine Purkinje Fibers at a concentration of 0.01 uM at 1000 ms (simulating normal heart rate); type: functional, Canis lupus familiaris, Purkinje fiber; outline: as §1
Canis familiaris [24] = assay: Ventricular conduction time by the compound in open chest anesthetized dog, after iv administration at a dose of 0.05 mg/kg.; type: functional, Canis lupus familiaris, Heart; outline: as §4
Canis familiaris [25] = species: Canis familiaris; assay: Repolarization to reach -60mV, in canine Purkinje Fibers at a concentration of 0.01 uM at 300 ms (simulating tachycardia); type: functional, Canis lupus familiaris, Purkinje fiber; outline: as §2
Canis familiaris [26] = assay: Ventricular effective refractory period by the compound in open chest anesthetized dog, after iv administration at a dose of 0.05 mg/kg.; type: functional, Canis lupus familiaris, Heart
Canis familiaris [27] = assay: Atrial conduction time by the compound in open chest anesthetized dog, after iv administration at a dose of 0.05 mg/kg.; type: functional, Canis lupus familiaris, Cardiac atrium; outline: as §6
Canis familiaris [28] = assay: Ventricular effective refractory period by the compound in open chest anesthetized dog, after iv administration at a dose of 0.25 mg/kg.; type: functional, Canis lupus familiaris, Heart
Canis familiaris [29] = assay: Ventricular conduction time by the compound in open chest anesthetized dog, after iv administration at a dose of 0.25 mg/kg.; type: functional, Canis lupus familiaris, Heart; outline: as §4
Canis familiaris [30] = assay: Mean arterial pressure by the compound in open chest anesthetized dog, after iv administration at a dose of 0.05 mg/kg.; type: functional, Canis lupus familiaris, Artery; outline: as §3
Canis familiaris [31] = assay: Mean arterial pressure by the compound in open chest anesthetized dog, after iv administration at a dose of 0.50 mg/kg.; type: functional, Canis lupus familiaris, Artery; conditions: dose 0.5 mg/kg; outline: as §3
Canis familiaris [32] = species: Canis familiaris; assay: repolarization to reach -60mV, in canine Purkinje Fibers at a concentration of 0.03 uM at 1000 ms (simulating normal heart rate); type: functional, Canis lupus familiaris, Purkinje fiber; outline: as §1
Canis familiaris [33] = species: Canis familiaris; assay: Repolarization to reach -60mV, in canine Purkinje Fibers at a concentration of 0.10 uM at 300 ms (simulating tachycardia); type: functional, Canis lupus familiaris, Purkinje fiber; outline: as §2
Canis familiaris [34] = assay: Atrial effective refractory period by the compound in open chest anesthetized dog, after iv administration at a dose of 0.05 mg/kg.; type: functional, Canis lupus familiaris, Cardiac atrium; outline: as §5
Canis familiaris [35] = assay: Atrial conduction time by the compound in open chest anesthetized dog, after iv administration at a dose of 0.25 mg/kg.; type: functional, Canis lupus familiaris, Cardiac atrium; outline: as §6
Canis familiaris [36] = assay: Atrial effective refractory period by the compound in open chest anesthetized dog, after iv administration at a dose of 0.25 mg/kg.; type: functional, Canis lupus familiaris, Cardiac atrium; outline: as §5
Canis familiaris [37] = assay: Mean arterial pressure by the compound in open chest anesthetized dog, after iv administration at a dose of 0.25 mg/kg.; type: functional, Canis lupus familiaris, Artery; outline: as §3
Canis familiaris [38] = assay: Heart beat by the compound in open chest anesthetized dog, after iv administration at a dose of 0.25 mg/kg.; type: functional, Canis lupus familiaris; outline: as §3
Canis familiaris [39] = species: Canis familiaris; assay: repolarization to reach -60mV, in canine Purkinje Fibers at a concentration of 0.10 uM at 1000 ms (simulating normal heart rate); type: functional, Canis lupus familiaris, Purkinje fiber; outline: as §1
Canis familiaris [40] = assay: Atrial effective refractory period by the compound in open chest anesthetized dog, after iv administration at a dose of 0.50 mg/kg.; type: functional, Canis lupus familiaris, Cardiac atrium; conditions: dose 0.5 mg/kg; outline: as §5
Canis familiaris [41] = assay: Heart beat by the compound in open chest anesthetized dog, after iv administration at a dose of 0.50 mg/kg.; type: functional, Canis lupus familiaris; conditions: dose 0.5 mg/kg; outline: as §3

SMILES: CN(Cc1ccc2cc(F)ccc2n1)CC(O)COc1ccc(NS(C)(=O)=O)cc1 (configuration not stated)
- APD (Canis familiaris [1]): 31%
- APD (Canis familiaris [2]): 19%
- APD (Canis familiaris [3]): 12%
- Vmax (Canis familiaris [4]): 3
- Vmax (Canis familiaris [5]): 8
- Vmax (Canis familiaris [6]): 4
- APD (Canis familiaris [7]): 50%
- APD (Canis familiaris [8]): 55%
- APD (Canis familiaris [9]): 22%
- Vmax (Canis familiaris [10]): 3
- Vmax (Canis familiaris [11]): 11
- Vmax (Canis familiaris [12]): 5

SMILES: O=[N+]([O-])c1ccc(OCC(O)CN2CCN(c3ccccn3)CC2)cc1 (configuration not stated)
- HR (Canis familiaris [13]): -33
- VCT (Canis familiaris [14]): -7
- VERP (Canis familiaris [15]): 25
- AERP (Canis familiaris [16]): 69
- MBP (Canis familiaris [17]): -33
- Vmax (Canis familiaris [5]): -19
- APD (Canis familiaris [8]): 29%
- APD (Canis familiaris [9]): 15%
- ACT (Canis familiaris [18]): 16
- Vmax (Canis familiaris [11]): 8

SMILES: Cc1cccc(CCN2CCC(C(=O)c3ccc(NS(C)(=O)=O)cc3)CC2)n1
- ACT (Canis familiaris [19]): 1
- VCT (Canis familiaris [20]): -3
- HR (Canis familiaris [21]): -10
- VERP (Canis familiaris [22]): 24
- APD (Canis familiaris [23]): 27%
- VCT (Canis familiaris [24]): -3
- APD (Canis familiaris [25]): 11%
- VERP (Canis familiaris [26]): 18
- ACT (Canis familiaris [27]): 1
- VERP (Canis familiaris [28]): 23
- VCT (Canis familiaris [29]): -2
- MBP (Canis familiaris [30]): 2
- MBP (Canis familiaris [31]): -15
- APD (Canis familiaris [32]): 53%
- APD (Canis familiaris [33]): 24%
- AERP (Canis familiaris [34]): 28
- ACT (Canis familiaris [35]): 1
- AERP (Canis familiaris [36]): 38
- MBP (Canis familiaris [37]): -11
- HR (Canis familiaris [38]): -25
- APD (Canis familiaris [39]): 54%
- AERP (Canis familiaris [40]): 44
- HR (Canis familiaris [41]): -29

SMILES: CN(Cc1ccc2ccccc2n1)C[C@H](O)COc1ccc(NS(C)(=O)=O)cc1
- APD (Canis familiaris [1]): 22%
- APD (Canis familiaris [2]): 14%
- APD (Canis familiaris [3]): 13%
- Vmax (Canis familiaris [4]): -4
- Vmax (Canis familiaris [5]): 0
- Vmax (Canis familiaris [6]): -3
- APD (Canis familiaris [7]): 40%
- APD (Canis familiaris [8]): 54%
- APD (Canis familiaris [9]): 27%
- Vmax (Canis familiaris [10]): 9
- Vmax (Canis familiaris [11]): -5
- Vmax (Canis familiaris [12]): 0
